Measurements reported in paper PMC8752533 (European Journal of Drug Metabolism and Pharmacokinetics, 2021).
Where “and” joins values, the source holds several entries; their conditions need not be identical. Equal values may be shown once. Read-outs that look alike come from different tables or passages of the source.

Assays:
[1] = Phase I DDI study with rifampicin: safety and tolerability; format: in vivo, human (healthy male volunteers); details: for Participants with any AE: 16 participants per treatment
[2] = Phase I DDI study with itraconazole: safety and tolerability; format: in vivo, human (healthy male volunteers); details: for Treatment-related AEs / Participants with any AE / Gastrointestinal disorders / General disorders and administration site conditions / Infections and infestations / Musculoskeletal and connective tissue disorders / Nervous system disorders / Vascular disorders: DDI + itraconazole study; for Participants with any AE: 16 participants per treatment; for Gastrointestinal disorders / General disorders and administration site conditions / Infections and infestations / Musculoskeletal and connective tissue disorders / Nervous system disorders / Vascular disorders: system organ class
Method in brief: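 Healthy males aged 18–50, BMI 18.5–29.9, received a single oral 25 mg test compound dose alone in period 1. In period 2 the same dose was given on day 4 of oral itraconazole, 200 mg QD on days 2–10. Washout was ≥16 days. Dosing followed a standardised breakfast, with 240 ml water. Safety was scored as frequency n (%) of AEs by system organ class, including physical exam findings, alongside labs, vital signs and 12-lead ECG.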

CYP3A4 [3] = target: CYP3A4 (Homo sapiens, UniProt P08684); format: in vitro ADME; details: rCYP3A4, NADPH, up to 60 min
[4] = Analyte stability in human plasma samples containing tripotassium EDTA; format: physicochemical; details: human plasma with tripotassium EDTA, -20 °C
CYP3A5 = CYP3A5 (Homo sapiens, UniProt P20815); assay: Metabolism of BI 425809 by recombinant CYP isoforms; format: in vitro ADME
human liver microsomes = assay: Turnover of BI 425809 in human liver microsomes; format: in vitro ADME; details: BI 425809 0.2, 2, 10 μM; up to 60 min
CYP3A = assay: BI 425809 metabolism by human hepatocytes; format: in vitro ADME; details: erythromycin 30 µM, all BI 425809 concentrations evaluated
[5] = Phase I DDI study with itraconazole: plasma pharmacokinetics of BI 425809; format: in vivo, human (healthy male volunteers); details: for AUC(0-inf): AUC0-∞
[6] = tested on: cerebrospinal fluid glycine levels; details: multiple oral administrations, doses as low as 10 mg, dose-dependent; cited from earlier work
[7] = doses up to 75 mg in healthy volunteers; cited from earlier work
[8] = Phase I DDI study with rifampicin: plasma pharmacokinetics of BI 425809; format: in vivo, human (healthy male volunteers); details: for AUC(0-inf): AUC0-∞
CYP3A4 [9] = details: human liver microsomes; CYP3A4 inhibitor ketoconazole
[10] = DDI + rifampicin study, system organ class
[11] = BI 425809 + itraconazole relative to BI 425809 alone
[12] = male, human, plasma, oral, 25 mg
[13] = male, human, plasma, oral, 25 mg, gMean, BI 425809 25 mg alone, N = 16
[14] = BI 425809 + rifampicin relative to BI 425809 alone

Chain of CYP3A5 (P20815 whole entry, canonical isoform): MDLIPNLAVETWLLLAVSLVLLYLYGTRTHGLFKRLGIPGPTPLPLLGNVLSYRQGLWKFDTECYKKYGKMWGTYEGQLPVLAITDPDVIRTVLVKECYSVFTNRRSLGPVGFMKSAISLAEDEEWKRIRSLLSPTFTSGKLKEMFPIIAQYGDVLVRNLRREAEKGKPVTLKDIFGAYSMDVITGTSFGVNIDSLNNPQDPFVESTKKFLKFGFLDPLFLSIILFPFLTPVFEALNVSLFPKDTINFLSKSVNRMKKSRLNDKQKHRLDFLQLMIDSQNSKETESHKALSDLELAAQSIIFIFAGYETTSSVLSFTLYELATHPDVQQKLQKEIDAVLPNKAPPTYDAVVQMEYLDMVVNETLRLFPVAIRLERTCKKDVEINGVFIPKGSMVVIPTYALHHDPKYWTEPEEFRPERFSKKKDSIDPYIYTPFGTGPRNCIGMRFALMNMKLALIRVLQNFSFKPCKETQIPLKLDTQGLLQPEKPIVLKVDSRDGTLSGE
Chain of CYP3A4 (Homo sapiens, UniProt P08684) (P08684 whole entry): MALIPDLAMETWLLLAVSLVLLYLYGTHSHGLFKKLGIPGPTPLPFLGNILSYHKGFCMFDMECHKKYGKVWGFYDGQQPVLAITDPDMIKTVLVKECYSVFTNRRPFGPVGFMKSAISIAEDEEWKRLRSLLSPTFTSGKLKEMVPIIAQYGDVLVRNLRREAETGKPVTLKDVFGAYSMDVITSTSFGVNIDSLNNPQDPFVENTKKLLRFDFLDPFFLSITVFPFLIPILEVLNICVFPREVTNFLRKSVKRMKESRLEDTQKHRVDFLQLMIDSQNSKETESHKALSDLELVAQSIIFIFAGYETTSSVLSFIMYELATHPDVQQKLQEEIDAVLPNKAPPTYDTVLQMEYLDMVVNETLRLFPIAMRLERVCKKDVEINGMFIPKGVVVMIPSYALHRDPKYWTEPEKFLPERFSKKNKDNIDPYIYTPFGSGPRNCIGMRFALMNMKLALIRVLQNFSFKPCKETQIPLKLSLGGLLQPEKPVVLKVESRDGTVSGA

With C[C@@H](Oc1ccc(S(C)(=O)=O)cc1C(=O)N1C[C@@H]2C[C@]2(c2cc(C(F)(F)F)on2)C1)C(F)(F)F [BI 425809] the “Participants with Severe AE” value ([1]; DDI + rifampicin study) was 0 (0) n (%), the “Treatment-related AEs” value ([1]; DDI + rifampicin study) was 0 (0) n (%) and the “Participants with any AE” value ([1]; DDI + rifampicin study) was 2 (12.5) n (%). The Gastrointestinal disorders [1, 10] was 0 n (%), the “General disorders and administration site conditions” value [1, 10] was 0 n (%) and the Nervous system disorders [1, 10] was 1 (6.3) n (%). For the same molecule, the “Renal and urinary disorders” value [1, 10] was 0 n (%), the “Respiratory, thoracic and mediastinal disorders” value [1, 10] was 1 (6.3) n (%) and the “Skin and subcutaneous tissue disorders” value [1, 10] was 0 n (%). For the same molecule, the “participants who reported ≥ 1 AE” value ([1]; DDI with rifampicin) was 12.5%, the “Treatment-related AEs” value [2] was 0 (0) n (%) and the “Participants with any AE” value [2] was 6 (37.5) n (%). For the same molecule, the Gastrointestinal disorders [2] was 0 n (%), the “General disorders and administration site conditions” value [2] was 1 (6.3) n (%) and the Infections and infestations [2] was 3 (18.8) n (%). The “Musculoskeletal and connective tissue disorders” value [2] was 1 (6.3) n (%), the Nervous system disorders [2] was 1 (6.3) n (%) and the Vascular disorders [2] was 1 (6.3) n (%). For the same molecule, the “participants who reported ≥ 1 AE” value ([2]; DDI with itraconazole) was 37.5%, the tolerability ([2]; both DDI studies (itraconazole and rifampicin), 25 mg single oral dose) was “well tolerated” and the “depletion of BI 425809” value (CYP3A4 [3]) was over 15%. For the same molecule, the “period of demonstrated analyte stability” value [4] was 381 days, the “% In vitro CYP contribution, Depletion” value (CYP3A5; CYP3A5, depletion of BI 425809) was about 4% and the “depletion of BI 425809” value (CYP3A5; rCYP3A5, NADPH, up to 60 min) was over 15%. For the same molecule, the “turnover of BI 425809 in human liver microsomes” value (human liver microsomes) was “No detectable turnover”, the “inhibition of depletion of BI 425809 by erythromycin” value (CYP3A) was 92.1–100% and > 90% and the “CL/F, gMean” value ([5]; BI 425809 25 mg + itraconazole, N = 15) was 12.4 mL/min. For the same molecule, the “CL/F, gMean” value ([5]; BI 425809 25 mg alone, N = 16) was 73.3 mL/min, the “t1/2, gMean” value ([5]; BI 425809 25 mg alone, N = 16) was 45.5 h and the “AUC0-167, adjusted gMean ratio T/R (90% CI)” value [5, 11] was 265.3% and 265.3 (240.9‒292.2) %. For the same molecule, the “AUC0-∞, adjusted gMean ratio T/R (90% CI)” value [5, 11] was 597.0% and 597.0 (514.2‒693.0) %, the “Cmax, adjusted gMean ratio T/R (90% CI)” value [5, 11] was 116.1% and 116.1 (108.0‒124.7) % and the “extrapolated area of AUC0-∞” value ([5]; BI 425809 under itraconazole treatment) was 56%. It also gave an AUC(0-t) [5, 12] of 10.2 µM·h, a Cmax [5, 12] of 316 nM and an AUC(0-inf) ([5]; male, human, plasma, oral, 25 mg, adjusted gMean, BI 425809 alone (R), inferential analysis) of 11.1 µM·h. The AUC(0-inf) [5, 13] was 11.1 µM·h, the AUC(0-inf) ([5]; male, human, plasma, oral, adjusted gMean, BI 425809 + itraconazole (T), inferential analysis) was 66.2 µM·h and the AUC(0-inf) ([5]; male, human, plasma, oral, gMean, BI 425809 25 mg + itraconazole, N = 15) was 65.3 µM·h. For the same molecule, the AUC(0-t) ([5]; male, human, plasma, po, 25 mg) was 10.2 µM·h, the Cmax ([5]; read-out: Cmax, adjusted gMean, BI 425809 + itraconazole (T), inferential analysis) was 367 nM and the “increase in Cmax” value ([5]; with itraconazole versus alone) was about 16%. For the same molecule, the “mean increase in cerebrospinal fluid glycine levels” value [6] was 50%, the tolerability [7] was “generally well tolerated” and the “CL/F, gMean” value ([8]; BI 425809 25 mg alone, N = 16) was 94.6 mL/min. The “AUC0-168, adjusted gMean ratio T/R (90% CI)” value [8, 14] was 10.3% and 10.3 (9.3‒11.3) %, the “AUC0-∞, adjusted gMean ratio T/R (90% CI)” value [8, 14] was 9.8 (8.8–11.0) % and the “Cmax, adjusted gMean ratio T/R (90% CI)” value [8, 14] was 37.4% and 37.4 (33.0‒43.5) %. For the same molecule, the “AUC0-∞, adjusted gMean” value ([8]; BI 425809 alone (R), inferential analysis) was 8.596 µM·h, the AUC0-168 ratio ([8]; BI 425809 co-administered with rifampicin relative to BI 425809 alone) was 0.10 and the AUC(0-t) [8, 12] was 8.22 µM·h. It also gave a half-life [8, 12] of 33.4 h, an AUC(0-inf) [8, 13] of 8.6 µM·h and an AUC(0-inf) ([8]; male, human, plasma, oral, adjusted gMean, BI 425809 + rifampicin (T), inferential analysis) of 0.846 µM·h. It also gave an AUC(0-inf) ([8]; male, human, plasma, oral, gMean, BI 425809 25 mg + rifampicin, N = 15) of 0.837 µM·h, an AUC(0-t) ([8]; male, human, plasma, po, 25 mg) of 8.22 µM·h and a Cmax ([8]; read-out: Cmax, adjusted gMean, BI 425809 alone (R), inferential analysis) of 218 nM. The Cmax ([8]; read-out: Cmax, gMean, BI 425809 25 mg alone, N = 16) was 218 nM.
For CCC(C)n1ncn(-c2ccc(N3CCN(c4ccc(OCC5COC(Cn6cncn6)(c6ccc(Cl)cc6Cl)O5)cc4)CC3)cc2)c1=O (stereo not shown) [Itraconazole, itraconazole, reference compound], the “Treatment-related AEs” value [2] was 1 (6.3) n (%), the “Participants with any AE” value [2] was 4 (25.0) n (%) and the Gastrointestinal disorders [2] was 1 (6.3) n (%). For the same molecule, the “General disorders and administration site conditions” value [2] was 0 n (%), the Infections and infestations [2] was 2 (12.5) n (%) and the “Musculoskeletal and connective tissue disorders” value [2] was 1 (6.3) n (%). For the same molecule, the Nervous system disorders [2] was 0 n (%), the Vascular disorders [2] was 0 n (%) and the “participants who reported ≥ 1 AE” value ([2]; DDI with itraconazole) was 25%. The “participants with AE considered as drug-related by the investigator” value ([2]; DDI with itraconazole) was 6.3%.
In the case of CO[C@H]1/C=C/O[C@@]2(C)Oc3c(C)c(O)c4c(O)c(c(/C=N/N5CCN(C)CC5)c(O)c4c3C2=O)NC(=O)/C(C)=C\C=C\[C@H](C)[C@H](O)[C@@H](C)[C@@H](O)[C@@H](C)[C@H](OC(C)=O)[C@@H]1C [Rifampicin, rifampicin, reference compound], the “Participants with Severe AE” value ([1]; DDI + rifampicin study) was 0 (0) n (%), the “Treatment-related AEs” value ([1]; DDI + rifampicin study) was 16 (100) n (%) and the “Participants with any AE” value ([1]; DDI + rifampicin study) was 16 (100) n (%). For the same molecule, the Gastrointestinal disorders [1, 10] was 0 n (%), the “General disorders and administration site conditions” value [1, 10] was 1 (6.3) n (%) and the “Renal and urinary disorders” value [1, 10] was 16 (100) n (%). For the same molecule, the “Respiratory, thoracic and mediastinal disorders” value [1, 10] was 0 n (%), the “Skin and subcutaneous tissue disorders” value [1, 10] was 1 (6.3) n (%) and the “participants who reported ≥ 1 AE” value ([1]; DDI with rifampicin) was 100%. For the same molecule, the “participants with AE considered as drug-related by the investigator” value ([1]; DDI with rifampicin) was 100%.
In the case of CC(=O)N1CCN(c2ccc(OCC3COC(Cn4ccnc4)(c4ccc(Cl)cc4Cl)O3)cc2)CC1 (stereo not shown) [ketoconazole], the “inhibition of formation of BI 425809 metabolites M530 and M544” value (CYP3A4 [9]) was “completely inhibited”.
